Test results: ChEMBL document CHEMBL3627646, “Synthesis and biological activity of amino acid derivatives of avarone and its model compound” (Bioorg Med Chem, 2015)
≈ marks a conversion by molar mass, not a printed value. Calls of active or inactive are those of the source. No cut-off for these calls is given here.

Key:
Salmonella enterica = assay: Antibacterial activity against Salmonella enterica ATCC 13076 after 24 hrs by microbroth double dilution method; format: functional; conditions: ATCC 13076, 24 h
How it was run: (§1)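 Microbroth double dilution in Mueller Hinton broth; compound stock 10 mg/mL in DMSO serially halved across rows. Wells inoculated with 10 μL culture at 10^6 cells/mL, incubated 37 °C for 24 h. Amikacin row as positive control, DMSO row as negative control. MIC taken as lowest concentration inhibiting bacterial growth.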

Aspergillus brasiliensis = assay: Antifungal activity against Aspergillus brasiliensis ATCC 16404 after 24 hrs by microbroth double dilution method; format: functional
Pseudomonas aeruginosa = assay: Antibacterial activity against Pseudomonas aeruginosa ATCC 9027 after 24 hrs by microbroth double dilution method; format: functional; conditions: ATCC 9027, 24 h; how it was run: as §1
HeLa = assay: Cytotoxicity against human HeLa cells assessed as cell survival after 72 hrs by MTT assay; format: functional, cell-based
How it was run: (§2)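 Cells seeded (HeLa 2000, MDA-MB-453 3000, others 5000 per well), treated 24 h later (K562 after 2 h). Five double-diluted final concentrations, 200–12.5 μM, from 10 mM DMSO stocks, in RPMI-1640 with 10% FBS, pH 7.2, 72 h. MTT 4 h at 37 °C, SDS added, A570 read next day. Survival relative to medium control; IC50 from survival curves; triplicate; cisplatin positive control.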

Kocuria rhizophila = assay: Antibacterial activity against Kocuria rhizophila ATCC 9341 after 24 hrs by microbroth double dilution method; format: functional; conditions: ATCC 9341, 24 h; how it was run: as §1
Artemia salina = assay: Cytotoxicity in Brine shrimp assessed as nauplii mortality after 24 hrs; format: organism-based; conditions: in vivo
How it was run: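 Artemia salina eggs hatched in aerated tap water with dried yeast at 18–20 °C under illumination for 48 h, and freshly hatched nauplii were used. Compounds in DMSO (0.01–1 mg) were added to 950 µL artificial seawater containing 10–20 nauplii, with 5% final DMSO. After 24 h under illumination at room temperature, dead and surviving nauplii were counted and statistically analysed.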

Clostridium sporogenes = assay: Antibacterial activity against Clostridium sporogenes ATCC 19404 after 24 hrs by microbroth double dilution method; format: functional; conditions: ATCC 19404, 24 h; how it was run: as §1
[1] = Cytotoxicity against human Fem-X cells assessed as cell survival after 72 hrs by MTT assay; format: functional, cell-based; how it was run: as §2
Escherichia coli = assay: Antibacterial activity against Escherichia coli ATCC 25922 after 24 hrs by microbroth double dilution method; format: functional; conditions: ATCC 25922, 24 h; how it was run: as §1
Proteus hauseri = assay: Antibacterial activity against Proteus hauseri ATCC 13315 after 24 hrs by microbroth double dilution method; format: functional; conditions: ATCC 13315, 24 h; how it was run: as §1
Staphylococcus aureus = assay: Antibacterial activity against Staphylococcus aureus ATCC 6538 after 24 hrs by microbroth double dilution method; format: functional; conditions: ATCC 6538, 24 h; how it was run: as §1
Micrococcus luteus = assay: Antibacterial activity against Micrococcus luteus ATCC 4698 after 24 hrs by microbroth double dilution method; format: functional; conditions: ATCC 4698, 24 h; how it was run: as §1
K562 = assay: Cytotoxicity against human K562 cells assessed as cell survival after 72 hrs by MTT assay; format: functional, cell-based; conditions: K562, 72 h; how it was run: as §2
Candida albicans = assay: Antifungal activity against Candida albicans ATCC 10231 after 24 hrs by microbroth double dilution method; format: functional
Saccharomyces cerevisiae = assay: Antifungal activity against Saccharomyces cerevisiae ATCC 9763 after 24 hrs by microbroth double dilution method; format: functional
Micrococcus flavus = assay: Antibacterial activity against Micrococcus flavus ATCC 10240 after 24 hrs by microbroth double dilution method; format: functional; conditions: ATCC 10240, 24 h; how it was run: as §1
MDA-MB-453 = assay: Cytotoxicity against human MDA-MB-453 cells assessed as cell survival after 72 hrs by MTT assay; format: functional, cell-based; conditions: MDA-MB-453, 72 h; how it was run: as §2
Bacillus subtilis = assay: Antibacterial activity against Bacillus subtilis ATCC 6633 after 24 hrs by microbroth double dilution method; format: functional; conditions: ATCC 6633, 24 h; how it was run: as §1
A549 = assay: Cytotoxicity against human A549 cells assessed as cell survival after 72 hrs by MTT assay; format: functional, cell-based; conditions: A549, 72 h; how it was run: as §2
MRC5 = assay: Cytotoxicity against human MRC5 cells assessed as cell survival after 72 hrs by MTT assay; format: cell-based; conditions: MRC5, 72 h; how it was run: as §2

| Compound | MIC (Salmonella enterica) [µM] | MIC (Pseudomonas aeruginosa) [µM] | IC50 (HeLa) [µM] | MIC (Kocuria rhizophila) [µM] | LC50 (Artemia salina) [ppm] | MIC (Clostridium sporogenes) [µM] | IC50 [1] [µM] | MIC (Escherichia coli) [µM] | MIC (Proteus hauseri) [µM] | MIC (Staphylococcus aureus) [µM] | MIC (Micrococcus luteus) [µM] | IC50 (K562) [µM] | MIC (Micrococcus flavus) [µM] | IC50 (MDA-MB-453) [µM] | MIC (Bacillus subtilis) [µM] | IC50 (A549) [µM] | IC50 (MRC5) [µM] | MIC (Aspergillus brasiliensis; ATCC 16404, 24 h) [µM] | MIC (Candida albicans; ATCC 10231, 24 h) [µM] | MIC (Saccharomyces cerevisiae; ATCC 9763, 24 h) [µM] | also measured |
| --- | --- | --- | --- | --- | --- | --- | --- | --- | --- | --- | --- | --- | --- | --- | --- | --- | --- | --- | --- | --- | --- |
| CC1=CCC[C@H]2[C@](C)(CC3=CC(=O)C=CC3=O)[C@@H](C)CC[C@]12C [AVARONE] | 55.1 (≈ 17.2 µg/mL) | 13.8 (≈ 4.31 µg/mL) | 18.1 | 20 (≈ 6.26 µg/mL) | 170 | 20 (≈ 6.26 µg/mL) | 40.3 | 441 (≈ 138 µg/mL) | 27.6 (≈ 8.61 µg/mL) | 40.1 (≈ 12.5 µg/mL) | 2000 (≈ 625 µg/mL) | 17.1 | 20 (≈ 6.26 µg/mL) | 16.7 | 80.1 (≈ 25 µg/mL) | 30 | > 200 |  |  |  | MIC (Aspergillus brasiliensis): inactive; MIC (Candida albicans): inactive; MIC (Saccharomyces cerevisiae): inactive |
| CC1=CCC[C@H]2[C@](C)(CC3=CC(=O)C=C(N[C@@H](C)C(=O)O)C3=O)[C@@H](C)CC[C@]12C | 195 (≈ 78.1 µg/mL) | 195 (≈ 78.1 µg/mL) | 11.7 | 1570 (≈ 626 µg/mL) | 129.4 | 195 (≈ 77.9 µg/mL) | 10.3 | 49.1 (≈ 19.6 µg/mL) | 393 (≈ 157 µg/mL) | 49.1 (≈ 19.6 µg/mL) | 97.7 (≈ 39.1 µg/mL) | 15.8 | 195 (≈ 78.1 µg/mL) | 14.7 | 195 (≈ 78.1 µg/mL) | 54.3 | 157 | 1560 (≈ 624 µg/mL) | 6.13 (≈ 2.45 µg/mL) | 195 (≈ 77.9 µg/mL) |  |
| CC(C)(C)C1=CC(=O)C=C(NCC(=O)O)C1=O | 2640 (≈ 626 µg/mL) | 662 (≈ 157 µg/mL) | 132 | 2640 (≈ 626 µg/mL) | 197.4 | 2640 (≈ 626 µg/mL) | 34.3 | 662 (≈ 157 µg/mL) | 2640 (≈ 626 µg/mL) | 662 (≈ 157 µg/mL) | 662 (≈ 157 µg/mL) | 85 | 2640 (≈ 626 µg/mL) | 171 | 1320 (≈ 313 µg/mL) | > 200 | > 200 | 2640 (≈ 626 µg/mL) | 662 (≈ 157 µg/mL) | 662 (≈ 157 µg/mL) |  |
| CC1=CCC[C@H]2[C@](C)(CC3=CC(=O)C=C(NCC(=O)O)C3=O)[C@@H](C)CC[C@]12C | 407 (≈ 157 µg/mL) | 407 (≈ 157 µg/mL) | 19.9 | 811 (≈ 313 µg/mL) | 487.1 | 407 (≈ 157 µg/mL) | 17.8 | 101 (≈ 39 µg/mL) | 811 (≈ 313 µg/mL) | 101 (≈ 39 µg/mL) | 101 (≈ 39 µg/mL) | 15.6 | 407 (≈ 157 µg/mL) | 5.84 | 407 (≈ 157 µg/mL) | 46.7 | 183 | 404 (≈ 156 µg/mL) | 12.6 (≈ 4.86 µg/mL) | 100 (≈ 38.7 µg/mL) |  |
| CC1=CCC[C@H]2[C@](C)(CC3=CC(=O)C=C(N[C@@H](Cc4ccccc4)C(=O)O)C3=O)[C@@H](C)CC[C@]12C | 20.6 (≈ 9.81 µg/mL) | 20.6 (≈ 9.81 µg/mL) | 14.6 | 331 (≈ 157 µg/mL) | 96.7 | 82.1 (≈ 39.1 µg/mL) | 17.3 | 10.3 (≈ 4.91 µg/mL) | 82.1 (≈ 39.1 µg/mL) | 10.3 (≈ 4.91 µg/mL) | 10.3 (≈ 4.91 µg/mL) | 20.5 | 82.1 (≈ 39.1 µg/mL) | 16.6 | 20.6 (≈ 9.81 µg/mL) | 40.1 | > 200 | 1320 (≈ 626 µg/mL) | 164 (≈ 78.1 µg/mL) | 10.3 (≈ 4.91 µg/mL) |  |
| CC(C)(C)C1=CC(=O)C=C(NCCC(=O)O)C1=O | 2490 (≈ 625 µg/mL) | 2490 (≈ 625 µg/mL) | 47.1 | 2490 (≈ 625 µg/mL) | 833.2 | 1250 (≈ 313 µg/mL) | 28.4 | 1250 (≈ 313 µg/mL) | 2490 (≈ 625 µg/mL) | 625 (≈ 157 µg/mL) | 1250 (≈ 313 µg/mL) | 67 | 2490 (≈ 625 µg/mL) | 94.1 | 2490 (≈ 625 µg/mL) | 171 | > 200 | 2490 (≈ 626 µg/mL) | 626 (≈ 157 µg/mL) | 311 (≈ 78.1 µg/mL) |  |
| NCC[C@H](O)C(=O)N[C@@H]1C[C@H](N)[C@@H](O[C@H]2O[C@H](CN)[C@@H](O)[C@H](O)[C@H]2O)[C@H](O)[C@H]1O[C@H]1O[C@H](CO)[C@@H](O)[C@H](N)[C@H]1O [AMIKACIN] | 13.7 (≈ 8 µg/mL) | 85.4 (≈ 50 µg/mL) |  | 3.42 (≈ 2 µg/mL) |  | 25.6 (≈ 15 µg/mL) |  | 8.54 (≈ 5 µg/mL) | 11.9 (≈ 7 µg/mL) | 18.8 (≈ 11 µg/mL) | 13.7 (≈ 7.99 µg/mL) |  | 3.42 (≈ 2 µg/mL) |  | 71.7 (≈ 42 µg/mL) |  |  |  |  |  |  |
| NYSTATIN |  |  |  |  |  |  |  |  |  |  |  |  |  |  |  |  |  |  |  |  | MIC (Aspergillus brasiliensis): 1350 µM; MIC (Candida albicans): 2700 µM; MIC (Saccharomyces cerevisiae): 1350 µM |
| CC1=CCC[C@H]2[C@](C)(CC3=CC(=O)C=C(N[C@@H](Cc4c[nH]c5ccccc45)C(=O)O)C3=O)[C@@H](C)CC[C@]12C | 19.1 (≈ 9.81 µg/mL) | 37.9 (≈ 19.5 µg/mL) | 16.2 | 305 (≈ 157 µg/mL) |  | 37.9 (≈ 19.5 µg/mL) | 14.8 | 19.1 (≈ 9.81 µg/mL) | 37.9 (≈ 19.5 µg/mL) | 19.1 (≈ 9.81 µg/mL) | 19.1 (≈ 9.81 µg/mL) | 16.1 | 37.9 (≈ 19.5 µg/mL) | 22.9 | 37.9 (≈ 19.5 µg/mL) | 39.6 | 157 | 1220 (≈ 626 µg/mL) | 305 (≈ 157 µg/mL) | < 2.39 |  |
| CC(C)(C)C1=CC(=O)C=C(N[C@@H](Cc2c[nH]c3ccccc23)C(=O)O)C1=O | 1710 (≈ 626 µg/mL) | 1710 (≈ 626 µg/mL) | 106 | 1710 (≈ 626 µg/mL) |  | 1710 (≈ 626 µg/mL) | 34.7 | 1710 (≈ 626 µg/mL) | 1710 (≈ 626 µg/mL) | 855 (≈ 313 µg/mL) | 1710 (≈ 626 µg/mL) | 25 | 1710 (≈ 626 µg/mL) | 120 | 1710 (≈ 626 µg/mL) | 198 | > 200 | 1410 (≈ 516 µg/mL) | 213 (≈ 78.1 µg/mL) | 213 (≈ 78.1 µg/mL) |  |
